# Measurements: ChEMBL document CHEMBL1124214, “Synthesis, binding studies, and structure-activity relationships of 1-aryl-and 2-aryl[1]benzopyranopyrazol-4-ones, central benzodiazepine receptor ligands” (J Med Chem, 1988)
# pIC50: −log10 of the molar value.
# Biological target: GABA-A receptor; anion channel
# Test: Inhibition of [3H]flunitrazepam binding to benzodiazepine receptor in bovine brain membrane
# Assay type: cell membranes, Bos taurus
# In short: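 Bovine brain membranes (0.4-0.5 mg protein) incubated in triplicate with 0.6 nM [3H]flunitrazepam, 90 min at 0 °C, 50 mM Tris-HCl; compounds in EtOH unless noted. Rapid GF/B filtration, buffer wash, scintillation counting; nonspecific binding with 10 μM diazepam. IC50 from log-probit plots, mean ± SEM of seven determinations.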
row,Compound,pIC50
1,O=c1oc2ccccc2c2c1c(-c1ccccc1)nn2-c1ccccc1,4.80
2,COc1cccc(-n2nc3c(c2C)c(=O)oc2ccccc23)c1,5.30
3,Cc1nn(-c2cccc([N+](=O)[O-])c2)c2c1c(=O)oc1ccccc12,6.49
4,Cc1cccc(-n2nc(C)c3c(=O)oc4ccccc4c32)c1,6.55
5,Cc1nn(-c2ccc(Cl)cc2)c2c1c(=O)oc1ccccc12,6.12
6,Cc1nn(-c2ccccc2N)c2c1c(=O)oc1ccccc12,6.20
7,CNC1=Nc2ccc(Cl)cc2C(c2ccccc2)=[N+]([O-])C1 [CHLORDIAZEPOXIDE],6.10
8,Cc1c2c(=O)oc3ccccc3c2nn1-c1cccc(Br)c1,4.60
9,Cc1nn(-c2cccc(Cl)c2)c2c1c(=O)oc1ccccc12,7.05
10,Cc1nn(-c2ccc(N)cc2)c2c1c(=O)oc1ccccc12,5.89
11,Cc1nn(-c2ccccc2)c2c1c(=O)oc1ccccc12,6.52
12,Cc1nn(-c2ccccc2[N+](=O)[O-])c2c1c(=O)oc1ccccc12,4.37
13,CN1C(=O)CN=C(c2ccccc2)c2cc(Cl)ccc21 [DIAZEPAM],7.60
14,COc1ccc(-n2nc(C)c3c(=O)oc4ccccc4c32)cc1,6.15
15,Cc1nn(-c2ccc([N+](=O)[O-])cc2)c2c1c(=O)oc1ccccc12,6.00
16,Cc1ccccc1-n1nc(C)c2c(=O)oc3ccccc3c21,4.52
17,COc1ccccc1-n1nc(C)c2c(=O)oc3ccccc3c21,5.10
18,Cc1ccc(-n2nc(C)c3c(=O)oc4ccccc4c32)cc1,5.70
19,Cc1nn(-c2cccc(N)c2)c2c1c(=O)oc1ccccc12,5.47
20,Cc1nn(-c2cccc(Br)c2)c2c1c(=O)oc1ccccc12,7.00
21,COc1cccc(-n2nc(C)c3c(=O)oc4ccccc4c32)c1,6.12
22,Cc1cc(C)cc(-n2nc(C)c3c(=O)oc4ccccc4c32)c1,7.19
23,Cc1c2c(=O)oc3ccccc3c2nn1-c1ccccc1,5.51
24,Cc1cccc(-n2nc3c(c2C)c(=O)oc2ccccc23)c1,5.52
25,Cc1nn(-c2ccccc2Cl)c2c1c(=O)oc1ccccc12,4.80

# Species on record: Bos taurus
# Test: Percentage inhibition of [3H]flunitrazepam binding to benzodiazepine receptor of bovine brain membrane at 34 uM
# In short: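 Specific [3H]flunitrazepam binding (0.6 nM) to bovine brain membranes, 90 min at 0 °C in 50 mM Tris-HCl, triplicate incubations; test compound at 34 μM, EtOH vehicle unless noted. Filtration through GF/B, scintillation counting; 10 μM diazepam defines nonspecific binding. Percent inhibition as mean ± SEM of five determinations.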
row,Compound,inhibition [%]
1,O=c1oc2ccccc2c2c1c(-c1ccccc1)nn2-c1ccccc1,34
2,Cc1nn(-c2ccccc2Cl)c2c1c(=O)oc1ccccc12,34
